Calls of active or inactive are those of the source. The rule behind the calls is not given here.
Legend:
[1] = Antiproliferative activity against human BT143 cells incubated for 9 to 12 days by IncuCyte zoom live-cell imaging analysis; assay type: functional, cell-based
[2] = Antiproliferative activity against human G583 cells incubated for 9 to 12 days by IncuCyte zoom live-cell imaging analysis; assay type: functional, cell-based
Method in brief: (§1)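 Adherent culture on poly-L-ornithine/laminin in serum-free NS-A medium with EGF and bFGF (10 ng/mL each) and heparin. Nine concentrations (3 nM–30 µM), three technical replicates per dose, DMSO control, medium and drug refreshed every 5 days, run until DMSO wells were confluent (9–20 days). Confluence was imaged live and normalized to DMSO. Curves were taken at the 95th percentile of time to DMSO confluence, and AAC was calculated.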

[3] = Antiproliferative activity against human G800 cells incubated for 9 to 12 days by IncuCyte zoom live-cell imaging analysis; assay type: functional, cell-based; method in brief: as §1
[4] = Antiproliferative activity against human G799 cells incubated for 9 to 12 days by IncuCyte zoom live-cell imaging analysis; assay type: functional, cell-based; method in brief: as §1
[5] = Antiproliferative activity against human G837 cells incubated for 9 to 12 days by IncuCyte zoom live-cell imaging analysis; assay type: functional, cell-based; method in brief: as §1
[6] = Antiproliferative activity against human BT119 cells incubated for 9 to 12 days by IncuCyte zoom live-cell imaging analysis; assay type: functional, cell-based
G411 [7] = assay: Antiproliferative activity against human G411 cells incubated for 9 to 12 days by IncuCyte zoom live-cell imaging analysis; assay type: functional, cell-based; method in brief: as §1
[8] = Antiproliferative activity against human G702 cells incubated for 9 to 12 days by IncuCyte zoom live-cell imaging analysis; assay type: functional, cell-based; method in brief: as §1
[9] = Antiproliferative activity against human G861 cells incubated for 9 to 12 days by IncuCyte zoom live-cell imaging analysis; assay type: functional, cell-based; method in brief: as §1
[10] = Antiproliferative activity against human G564 cells incubated for 9 to 12 days by IncuCyte zoom live-cell imaging analysis; assay type: functional, cell-based; method in brief: as §1
[11] = Antiproliferative activity against human G566 cells incubated for 9 to 12 days by IncuCyte zoom live-cell imaging analysis; assay type: functional, cell-based; method in brief: as §1
[12] = Antiproliferative activity against human G876 cells incubated for 9 to 12 days by IncuCyte zoom live-cell imaging analysis; assay type: functional, cell-based; method in brief: as §1
[13] = Antiproliferative activity against human G561 cells incubated for 9 to 12 days by IncuCyte zoom live-cell imaging analysis; assay type: functional, cell-based; method in brief: as §1
[14] = Antiproliferative activity against human BT069 cells incubated for 9 to 12 days by IncuCyte zoom live-cell imaging analysis; assay type: functional, cell-based
[15] = Antiproliferative activity against human G851 cells incubated for 9 to 12 days by IncuCyte zoom live-cell imaging analysis; assay type: functional, cell-based; method in brief: as §1
[16] = Antiproliferative activity against human G523 cells incubated for 9 to 12 days by IncuCyte zoom live-cell imaging analysis; assay type: functional, cell-based; method in brief: as §1
[17] = Antiproliferative activity against human G895 cells incubated for 9 to 12 days by IncuCyte zoom live-cell imaging analysis; assay type: functional, cell-based; method in brief: as §1
G561 [18] = assay: Antiproliferative activity against human G561 cells at 1 uM incubated for 9 to 12 days by IncuCyte zoom live-cell imaging analysis; assay type: functional, cell-based; conditions: time 9-12 day
Method in brief: (§2)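 Adherent GSCs were cultured in serum-free medium with EGF and bFGF on poly-L-ornithine/laminin and plated in triplicate in 96-well plates. They were treated at 1 µM, with 1 µM SGC2096 or 0.05% DMSO as controls, for 9–12 days or until DMSO wells were confluent. Medium with drug was refreshed every 5 days. IncuCyte confluence was imaged every 8 h and normalized to each well's initial confluence.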

G411 [19] = assay: Antiproliferative activity against human G411 cells at 1 uM incubated for 9 to 12 days by IncuCyte zoom live-cell imaging analysis; assay type: functional, cell-based; conditions: time 9-12 day; method in brief: as §2
G583 [20] = assay: Antiproliferative activity against human G583 cells at 1 uM incubated for 9 to 12 days by IncuCyte zoom live-cell imaging analysis; assay type: functional, cell-based; conditions: time 9-12 day; method in brief: as §2
[21] = Antiproliferative activity against human HF7450 cells incubated for 9 to 12 days by IncuCyte zoom live-cell imaging analysis; assay type: functional, cell-based; method in brief: as §1
[22] = Antiproliferative activity against human HF6562 cells incubated for 9 to 12 days by IncuCyte zoom live-cell imaging analysis; assay type: functional, cell-based; method in brief: as §1
[23] = Antiproliferative activity against human G477 cells incubated for 9 to 12 days by IncuCyte zoom live-cell imaging analysis; assay type: functional, cell-based; method in brief: as §1
[24] = Antiproliferative activity against human G626 cells incubated for 9 to 12 days by IncuCyte zoom live-cell imaging analysis; assay type: functional, cell-based; method in brief: as §1
[25] = target: Protein arginine N-methyltransferase 5 (Homo sapiens) (UniProt O14744); assay: Inhibition of PRMT5 in human G411 cells assessed as reduction in SDMA level at 1 uM after 5 days by Western blot analysis; assay type: cell-based; conditions: time 5.0 day
Chain of Protein arginine N-methyltransferase 5 (Homo sapiens) (O14744 whole entry): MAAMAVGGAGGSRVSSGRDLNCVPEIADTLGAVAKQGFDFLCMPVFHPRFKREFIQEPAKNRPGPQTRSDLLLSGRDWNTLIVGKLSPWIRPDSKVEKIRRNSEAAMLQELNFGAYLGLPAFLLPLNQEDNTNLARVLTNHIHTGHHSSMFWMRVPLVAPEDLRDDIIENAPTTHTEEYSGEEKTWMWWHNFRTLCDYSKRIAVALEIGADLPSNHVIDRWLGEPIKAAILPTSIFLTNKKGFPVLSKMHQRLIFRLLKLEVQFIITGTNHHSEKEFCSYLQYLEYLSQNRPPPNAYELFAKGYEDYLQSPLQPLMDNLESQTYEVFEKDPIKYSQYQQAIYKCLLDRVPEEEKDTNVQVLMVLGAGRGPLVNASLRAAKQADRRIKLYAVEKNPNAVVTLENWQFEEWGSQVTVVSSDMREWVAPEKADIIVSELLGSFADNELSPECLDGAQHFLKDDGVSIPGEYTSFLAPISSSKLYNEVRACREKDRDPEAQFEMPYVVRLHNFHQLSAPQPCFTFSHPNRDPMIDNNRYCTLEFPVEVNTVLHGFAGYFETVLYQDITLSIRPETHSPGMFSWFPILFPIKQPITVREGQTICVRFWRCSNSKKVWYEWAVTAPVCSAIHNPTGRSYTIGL
Method in brief: (§3)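 Symmetric dimethylarginine on SmB/B' was measured by western blot with IRDye secondary antibodies and infrared imaging.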

[26] = target: Protein arginine N-methyltransferase 5 (Homo sapiens) (UniProt O14744); assay: Inhibition of PRMT5 in human G561 cells assessed as reduction in SDMA level at 1 uM after 5 days by Western blot analysis; assay type: cell-based; conditions: time 5.0 day; method in brief: as §3
[27] = target: Protein arginine N-methyltransferase 5 (Homo sapiens) (UniProt O14744); assay: Inhibition of PRMT5 in human G583 cells assessed as reduction in SDMA level at 1 uM after 5 days by Western blot analysis; assay type: cell-based; conditions: time 5.0 day; method in brief: as §3
[28] = target: Protein arginine N-methyltransferase 5 (Homo sapiens) (UniProt O14744); assay: Inhibition of PRMT5 in HFNS cells assessed as reduction in SDMA level at 1 uM after 5 days by Western blot analysis; assay type: cell-based; conditions: time 5.0 day
G561 [29] = assay: Inhibition of colony formation in human G561 cells assessed as reduction in sphere forming capacity at 1 uM incubated for 14 days by limiting dilution assay; assay type: functional, cell-based; conditions: time 14.0 day
Method in brief: (§4)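 Each GSC line was seeded on non-adherent 96-well plates in 1:2 serial dilutions from 2000 to 4 cells per well, six replicates per dilution, in adherent-culture medium. Treatment was 1 µM, with SGC2096 and DMSO as controls, added on day 1 and replenished weekly. Wells were scored for spheres at 1 and 2 weeks, and sphere frequency was estimated by ELDA (single-hit model). n = 3.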

G411 [30] = assay: Inhibition of colony formation in human G411 cells assessed as reduction in sphere forming capacity at 1 uM incubated for 14 days by limiting dilution assay; assay type: functional, cell-based; conditions: time 14.0 day; method in brief: as §4
G583 [31] = assay: Inhibition of colony formation in human G583 cells assessed as reduction in sphere forming capacity at 1 uM incubated for 14 days by limiting dilution assay; assay type: functional, cell-based; conditions: time 14.0 day; method in brief: as §4
[32] = target: Protein arginine N-methyltransferase 5 (Homo sapiens) (UniProt O14744); assay: Inhibition of PRMT5 in human G797 cells assessed as reduction in SDMA level at 1 uM after 7 days by Western blot analysis; assay type: cell-based; conditions: time 7.0 day
[33] = target: Protein arginine N-methyltransferase 5 (Homo sapiens) (UniProt O14744); assay: Inhibition of PRMT5 in human G549 cells assessed as reduction in SDMA level at 1 uM after 7 days by Western blot analysis; assay type: cell-based; conditions: time 7.0 day
G583 [34] = assay: Induction of senescence in human G583 cells at 1 uM after 5 days by SA-beta-galactosidase based assay; assay type: functional, cell-based; conditions: time 5.0 day
Method in brief: (§5)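 GSCs were treated at 1 µM for 5 days, with SGC2096 and DMSO as controls and n = 3. Cells were fixed in 4% paraformaldehyde for 5 min at RT, stained overnight with SA-β-gal solution, and counterstained with nuclear fast red. Blue cells were counted as a fraction of total cells.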

G729 [35] = assay: Induction of senescence in human G729 cells at 1 uM after 5 days by SA-beta-galactosidase based assay; assay type: functional, cell-based; conditions: time 5.0 day; method in brief: as §5
G411 [36] = assay: Induction of apoptosis in human G411 cells at 1 uM after 5 days by Annexin-V staining based IncuCyte live cell imaging analysis; assay type: functional; conditions: time 5.0 day
G583 [37] = assay: Induction of apoptosis in human G583 cells at 1 uM after 5 days by Annexin-V staining based IncuCyte live cell imaging analysis; assay type: functional; conditions: time 5.0 day
G729 [38] = assay: Induction of apoptosis in human G729 cells at 1 uM after 5 days by Annexin-V staining based IncuCyte live cell imaging analysis; assay type: functional; conditions: time 5.0 day

SMILES	IC50 [1]	EC50 [2]	IC50 [3]	IC50 [4]	IC50 [5]	IC50 [6]	EC50 (G411 [7])	IC50 [8]	IC50 [9]	IC50 [10]	IC50 [11]	IC50 [12]	EC50 [13]	IC50 [14]	IC50 [15]	IC50 [16]	IC50 [17]	Activity (G561 [18])	Activity (G411 [19])	Activity (G583 [20])	further results
O=C(NC[C@H](O)CN1CCc2ccccc2C1)c1ccnc(NC2CCC2)c1	0.6 µM	0.44 µM	16.4 µM	0.68 µM	5.01 µM	8.64 µM	0.1 µM	1.62 µM	1.28 µM	0.23 µM	2.05 µM	2.45 µM	1 µM	0.69 µM	0.57 µM	0.83 µM	0.64 µM	Active	Active	Active	EC50 [21]: 0.155 µM; EC50 [22]: 0.063 µM; EC50 [23]: 3.18 µM; EC50 [24]: 0.48 µM; inhibition [25]: Active; inhibition [26]: Active; inhibition [27]: Active; inhibition [28]: Active; inhibition (G561 [29]): Active; inhibition (G411 [30]): Active; inhibition (G583 [31]): Active; inhibition [32]: Active; inhibition [33]: Active; Activity (G583 [34]): Active; Activity (G729 [35]): Active; Activity (G411 [36]): Active; Activity (G583 [37]): Active; Activity (G729 [38]): Active
Nc1ncnc2c1ccn2[C@@H]1O[C@H]([C@H](O)c2ccccc2)[C@@H](O)[C@H]1O	0.16 µM	0.015 µM	0.12 µM	0.02 µM	0.04 µM	0.23 µM	0.019 µM	0.02 µM	0.04 µM	0.03 µM	0.03 µM	0.03 µM	0.01 µM	0.03 µM	0.01 µM	0.01 µM	0.1 µM	Active	Active	Active	EC50 [21]: 0.003 µM; EC50 [22]: 0.00066 µM; EC50 [23]: 0.04 µM; EC50 [24]: 0.01 µM; inhibition [25]: Active; inhibition [26]: Active; inhibition [27]: Active; inhibition [28]: Active; inhibition (G561 [29]): Active; inhibition (G411 [30]): Active; inhibition (G583 [31]): Active; inhibition [32]: Active; inhibition [33]: Active; Activity (G583 [34]): Active; Activity (G729 [35]): Active; Activity (G411 [36]): Active; Activity (G583 [37]): Active; Activity (G729 [38]): Active

Source: ChEMBL document CHEMBL5653632, “PRMT5 inhibition disrupts splicing and stemness in glioblastoma” (Nat Commun, 2021)
